Values after ≈ are worked out from the molar mass of the structure shown. Active and inactive are the calls of the source. The calls are words filed in the database; no cut-off is given here.

These results are taken from ChEMBL document CHEMBL1143742, “An antifungal agent inhibits an aminoacyl-tRNA synthetase by trapping tRNA in the editing site” (Science, 2007).

For experiment [1], the target named is T1, Leucine--tRNA ligase, cytoplasmic (Saccharomyces cerevisiae S288c, UniProt P26637).
T1 sequence (P26637 whole entry): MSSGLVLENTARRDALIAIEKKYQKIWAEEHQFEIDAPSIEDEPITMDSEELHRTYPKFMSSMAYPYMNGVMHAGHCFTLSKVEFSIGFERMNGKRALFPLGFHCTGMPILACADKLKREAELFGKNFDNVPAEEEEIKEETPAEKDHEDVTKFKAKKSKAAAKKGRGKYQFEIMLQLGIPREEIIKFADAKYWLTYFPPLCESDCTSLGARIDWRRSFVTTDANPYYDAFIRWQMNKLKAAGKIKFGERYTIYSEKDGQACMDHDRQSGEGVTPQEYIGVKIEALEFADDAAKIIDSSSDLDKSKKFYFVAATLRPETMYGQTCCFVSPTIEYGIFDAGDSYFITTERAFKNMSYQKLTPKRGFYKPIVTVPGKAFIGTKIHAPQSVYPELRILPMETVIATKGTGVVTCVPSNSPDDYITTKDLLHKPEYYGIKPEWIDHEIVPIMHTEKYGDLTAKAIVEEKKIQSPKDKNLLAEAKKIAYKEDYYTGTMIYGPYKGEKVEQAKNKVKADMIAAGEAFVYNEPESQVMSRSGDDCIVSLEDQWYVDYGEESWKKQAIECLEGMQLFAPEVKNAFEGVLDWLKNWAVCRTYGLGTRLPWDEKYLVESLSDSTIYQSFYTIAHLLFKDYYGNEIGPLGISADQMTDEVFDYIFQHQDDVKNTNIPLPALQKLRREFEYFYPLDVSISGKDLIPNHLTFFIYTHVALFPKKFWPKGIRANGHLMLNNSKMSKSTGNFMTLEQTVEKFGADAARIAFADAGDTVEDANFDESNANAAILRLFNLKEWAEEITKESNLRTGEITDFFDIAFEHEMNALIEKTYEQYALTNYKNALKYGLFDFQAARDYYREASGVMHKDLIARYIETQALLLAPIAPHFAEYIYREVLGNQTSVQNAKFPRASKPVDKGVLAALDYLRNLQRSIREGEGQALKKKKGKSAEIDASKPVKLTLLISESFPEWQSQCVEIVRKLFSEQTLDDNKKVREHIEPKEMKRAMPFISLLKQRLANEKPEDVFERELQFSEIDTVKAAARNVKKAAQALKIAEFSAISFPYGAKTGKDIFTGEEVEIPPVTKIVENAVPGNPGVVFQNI
Nature of the experiment: Inhibition of Saccharomyces cerevisiae cytoplasmic leucyl-tRNA synthetase assessed as tRNA amino-acylation. Put shortly:
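Recombinant N-terminal His6-tagged yeast Cdc60p (2 nM) in 50 mM HEPES-KOH pH 8.0, 30 mM MgCl2, 30 mM KCl, 0.02% BSA, 1 mM DTT, 20 µM [14C]leucine, 0.2 mg/mL brewer's yeast tRNA at 30°C. Enzyme preincubated 20 min with compound, tRNA and leucine; started with 4 mM ATP. Timed aliquots TCA-precipitated on nitrocellulose filters and counted by scintillation; triplicates.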

Experiment [2] relates to Saccharomyces cerevisiae. Nature of the experiment: Antimicrobial activity against Saccharomyces cerevisiae in synthetic defined media without leucine. In kind it is functional.
Experiment [3] concerns the target T1, Leucine--tRNA ligase, cytoplasmic. Nature of the experiment: Inhibition of Saccharomyces cerevisiae cytoplasmic leucyl-tRNA synthetase after 20 mins. Put shortly: (§1)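 His6-tagged yeast Cdc60p (LeuRS) expressed in E. coli Rosetta 2(DE3), used at 2 nM. Buffer 50 mM HEPES-KOH pH 8.0, 30 mM MgCl2, 30 mM KCl, 20 µM [14C]leucine, 0.2 mg/mL brewer's yeast tRNA, 0.02% BSA, 1 mM DTT, 30 °C. TCA-precipitated Leu-tRNA counted. Ki from Lineweaver-Burk y-intercepts replotted against inhibitor.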

In experiment [4] the test system is Saccharomyces cerevisiae. The experiment can be described thus: Antimicrobial activity against AN2690-resistant Saccharomyces cerevisiae ANA358 with CDC60 S416L mutation. In kind it is functional.
The subject of the next experiment is Penicillium chrysogenum. The experiment can be described thus: Antifungal activity against Penicillium chrysogenum ATCC 10108. In kind it is functional.
In experiment [5] the target is T1, Leucine--tRNA ligase, cytoplasmic. The experiment can be described thus: Binding affinity to Saccharomyces cerevisiae cytoplasmic leucyl-tRNA synthetase in presence of AMP. Summed up:
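Equilibrium dialysis across a 5 kDa membrane in 50 mM HEPES-KOH pH 8.0, 30 mM MgCl2, 30 mM KCl. Both sides counted in triplicate by scintillation, bound = side B minus side A. Kd from Scatchard plot.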

The next experiment deals with Trichophyton rubrum. Nature of the experiment: Antifungal activity against Trichophyton rubrum ATCC 18759. In kind it is functional.
Experiment [6] deals with Saccharomyces cerevisiae. The experiment can be described thus: Antimicrobial activity against AN2690-resistant Saccharomyces cerevisiae ANA322 with CDC60 C326F mutation. In kind it is functional.
In the next experiment the test system is Pichia kudriavzevii. The experiment can be described thus: Antifungal activity against Candida krusei ATCC 44507. In kind it is functional.
For the next experiment, the system named is Microsporum audouinii. Nature of the experiment: Antifungal activity against Microsporum audouinii ATCC 42558. It counts as functional.
The test system of another experiment is Cryptococcus neoformans. The experiment can be described thus: Antifungal activity against Cryptococcus neoformans F285. In kind it is functional.
The test system of experiment [7] is Cladosporium cladosporioides. The experiment can be described thus: Antifungal activity against Cladosporium cladosporioides ATCC 16022. In kind it is functional.
Experiment [8] has as its system Saccharomyces cerevisiae. The experiment can be described thus: Inhibition of protein synthesis in Saccharomyces cerevisiae S288C after 15 mins. In kind it is functional, organism-based. Summed up: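 Mid-log S. cerevisiae S288C in SDM lacking leucine, given 0.25 µCi [14C]leucine plus compound over a range of concentrations. 15 min at 30 °C, then cold 10% TCA for 15 min at 4 °C. Precipitate filtered, washed with 5% TCA and scintillation-counted. Percent incorporation relative to untreated cells. Run twice and averaged.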

The test system of experiment [9] is Saccharomyces cerevisiae. Nature of the experiment: Antimicrobial activity against AN2690-resistant Saccharomyces cerevisiae ANA327 with CDC60 T314M mutation. In kind it is functional.
In another experiment the test system is Fusarium solani. The experiment can be described thus: Antifungal activity against Fusarium solani ATCC 36031. In kind it is functional.
For experiment [10], the system named is Saccharomyces cerevisiae. Nature of the experiment: Antimicrobial activity against AN2690-resistant Saccharomyces cerevisiae ANA323 with CDC60 G405V mutation. In kind it is functional.
The nature of experiment [11]: Antifungal activity against Rhizopus microsporus ATCC 66276. In kind it is functional.
The subject of another experiment is Aspergillus fumigatus. The experiment can be described thus: Antifungal activity against Aspergillus fumigatus ATCC 13073. It counts as functional.
The test system of the next experiment is Malassezia pachydermatis. Nature of the experiment: Antifungal activity against Malassezia pachydermatis ATCC 96746. In kind it is functional.
Experiment [12] has as its target T1, Leucine--tRNA ligase, cytoplasmic. The experiment can be described thus: Inhibition of Saccharomyces cerevisiae cytoplasmic leucyl-tRNA synthetase after 2 mins. Put shortly: as §1
Experiment [13] has as its system Saccharomyces cerevisiae. Nature of the experiment: Antimicrobial activity against AN2690-resistant Saccharomyces cerevisiae ANA326 with CDC60 L315V mutation. It counts as functional.
For the next experiment, the system named is Candida albicans. The experiment can be described thus: Antifungal activity against Candida albicans ATCC 90028. In kind it is functional.
The test system of another experiment is Nannizzia gypsea. Nature of the experiment: Antifungal activity against Microsporum gypseum ATCC 24103. It counts as functional.
For experiment [14], the system named is Saccharomyces cerevisiae. The experiment can be described thus: Antimicrobial activity against AN2690-resistant Saccharomyces cerevisiae ANA324 with CDC60 C326R mutation. In kind it is functional.
The next experiment concerns Epidermophyton floccosum. The experiment can be described thus: Antifungal activity against Epidermophyton floccosum ATCC 525066. It counts as functional.
The subject of experiment [15] is Saccharomyces cerevisiae. Nature of the experiment: Antimicrobial activity against AN2690-resistant Saccharomyces cerevisiae ANA360 with CDC60 T319I mutation. It counts as functional.
Another experiment concerns Candida tropicalis. Nature of the experiment: Antifungal activity against Candida tropicalis ATCC 13803. In kind it is functional.
The next experiment concerns Malassezia furfur. The experiment can be described thus: Antifungal activity against Malassezia furfur ATCC 44344. In kind it is functional.
Experiment [16] deals with Saccharomyces cerevisiae. Nature of the experiment: Antimicrobial activity against AN2690-resistant Saccharomyces cerevisiae ANA321 with CDC60 R316I mutation. In kind it is functional.
The next experiment concerns Nakaseomyces glabratus. Nature of the experiment: Antifungal activity against Candida glabrata ATCC 90030. In kind it is functional.
For experiment [17], the system named is Saccharomyces cerevisiae. The experiment can be described thus: Antimicrobial activity against AN2690-resistant Saccharomyces cerevisiae ANA320 with CDC60 N415D mutation. In kind it is functional.
The test system of another experiment is Alternaria alternata. Nature of the experiment: Antifungal activity against Alternaria alternata ATCC 6663. In kind it is functional.
Experiment [18] relates to Saccharomyces cerevisiae. The experiment can be described thus: Antimicrobial activity against Saccharomyces cerevisiae ATCC 201388. In kind it is functional.
In the next experiment the test system is Trichophyton benhamiae. The experiment can be described thus: Antifungal activity against Trichophyton mentagrophytes ATCC 28185. It counts as functional, Arthroderma benhamiae.

With `OB1OCCc2cc(F)ccc21`, in experiment [1], the IC50 (in general, the midpoint of a concentration-inhibition curve) came to 96 µM.
Still for that read-out and setting: then `Cc1cc(F)ccc1B(O)O`, with greater than 100 µM; and `O=C1OCc2cc(F)ccc21`, with greater than 100 µM; and `OC1OCc2cc(F)ccc21` (stereo not drawn), with greater than 100 µM.
The same measure, in the same setting: then `OB(O)c1ccc(F)cc1`, with greater than 100 µM; and `COCc1cc(F)ccc1B(O)O`, with greater than 100 µM.
With `C[C@@H]1[C@H](O)[C@@H](C)/C=C/C=C/C=C/C=C/C=C/C=C/C=C/[C@H](O[C@@H]2O[C@H](C)[C@@H](O)[C@H](N)[C@@H]2O)C[C@@H]2O[C@](O)(C[C@@H](O)C[C@@H](O)[C@H](O)CC[C@@H](O)C[C@@H](O)CC(=O)O[C@H]1C)C[C@H](O)[C@H]2C(=O)O` [AMPHOTERICIN B], the MIC – broadly, the lowest concentration found to suppress growth – in the experiment on Saccharomyces cerevisiae [2] turned out to be 1 µg/mL (≈ 1.08 µM).
The same measure, in the same setting: the figure for `C/C=C/C/C=C/CCC(=O)[C@H]1O[C@H]1C(N)=O` [CERULENIN] is 0.5 µg/mL (≈ 2.24 µM); for `C[C@@H]1C[C@@H]([C@H](O)CC2CC(=O)NC(=O)C2)C(=O)[C@@H](C)C1` [CYCLOHEXIMIDE] it is 0.5 µg/mL (≈ 1.78 µM).
Regarding `OB1OCc2cc(F)ccc21` [TAVABOROLE], the Ki (as a rule, the equilibrium dissociation constant of an inhibitor or competing ligand from its target) in experiment [3] worked out at 1.85 µM; in [12], 31.4 µM. Also, in experiment [1], the IC50 came to 2.1 µM. Besides, the MIC in the experiment on Saccharomyces cerevisiae [4] was 32 µg/mL (≈ 211 µM); in the experiment with Penicillium chrysogenum, 2 µg/mL (≈ 13.2 µM); against Trichophyton rubrum, 2 µg/mL (≈ 13.2 µM); with Saccharomyces cerevisiae [6], 16 µg/mL (≈ 105 µM); against Pichia kudriavzevii it was 1 µg/mL (≈ 6.58 µM); in the experiment on Microsporum audouinii, 2 µg/mL (≈ 13.2 µM). For the same compound, the MIC stood at 0.25 µg/mL (≈ 1.65 µM) with Cryptococcus neoformans; 0.5 µg/mL (≈ 3.29 µM) in experiment [7]; 0.06 µg/mL (≈ 0.395 µM) against Saccharomyces cerevisiae [2]; 32 µg/mL (≈ 211 µM) against Saccharomyces cerevisiae [9]; 2 µg/mL (≈ 13.2 µM) against Fusarium solani; 16 µg/mL (≈ 105 µM) with Saccharomyces cerevisiae [10]. Further, the minimal inhibitory concentration (MIC) in experiment [11] came to 2 µg/mL (≈ 13.2 µM); against Aspergillus fumigatus, 0.25 µg/mL (≈ 1.65 µM); with Malassezia pachydermatis it was 1 µg/mL (≈ 6.58 µM); against Saccharomyces cerevisiae [13], 16 µg/mL (≈ 105 µM); in the experiment on Candida albicans, 0.5 µg/mL (≈ 3.29 µM); in the experiment on Nannizzia gypsea it was 2 µg/mL (≈ 13.2 µM). The MIC in the experiment on Saccharomyces cerevisiae [14] was found to be 16 µg/mL (≈ 105 µM); in the experiment with Epidermophyton floccosum, 1 µg/mL (≈ 6.58 µM); in the experiment on Saccharomyces cerevisiae [15], 32 µg/mL (≈ 211 µM); in the experiment with Candida tropicalis, 0.25 µg/mL (≈ 1.65 µM); in the experiment on Malassezia furfur it was 1 µg/mL (≈ 6.58 µM); with Saccharomyces cerevisiae [16], 16 µg/mL (≈ 105 µM). In addition, the MIC against Nakaseomyces glabratus was no more than 0.125 µg/mL; against Saccharomyces cerevisiae [17], 4 µg/mL (≈ 26.3 µM); in the experiment with Alternaria alternata it was 0.5 µg/mL (≈ 3.29 µM); with Saccharomyces cerevisiae [18], 0.125 µg/mL (≈ 0.823 µM); against Trichophyton benhamiae, 2 µg/mL (≈ 13.2 µM). In addition, the Kd – broadly, the free concentration of one partner at which half of the binding sites on the other are occupied at equilibrium, for simple one-to-one binding – in [5] turned out to be 20.8 µM. For the same compound, in the experiment with Saccharomyces cerevisiae [8], the outcome was Active.
